We go through 17 molecules from ChEMBL document CHEMBL1149120, “Discovery of potent inhibitors of dihydroneopterin aldolase using CrystaLEAD high-throughput X-ray crystallographic screening and structure-directed lead optimization” (J Med Chem, 2004).

The assay is described as follows: Inhibition of Staphylococcus aureus 7,8-dihydroneopterin aldolase. In short, it runs like this: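 DHNA expressed in E. coli BL21(DE3) and purified by DEAE, Q-Sepharose and S300 chromatography; 50 nM enzyme with 4 µM 7,8-dihydroneopterin in 20 mM HEPES pH 7.4, 150 mM NaCl, ambient temperature (~29 °C). IC50 is the concentration halving the initial rate.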
`Nc1nc(O)c2nn(-c3cccc(C(=O)NC[C@@H]4CCCCC[C@H]4O)c3)nc2n1` gave an IC50 of 350 nM. This lies in the sub-micromolar range.

With `Nc1nc(O)c2nn(-c3cccc(C(=O)NCC4(O)CCCCC4)c3)nc2n1`, half-maximal inhibition (IC50) was put at 740 nM.

Molecule `Nc1nc(O)c2nn(-c3cccc(C(=O)NCc4ccc5c(c4)CCO5)c3)nc2n1` returned an IC50 of 550 nM.

Take `Nc1nc(O)c2nn(-c3cccc(C(=O)NCCCCO)c3)nc2n1`: the midpoint of inhibition, the IC50, lay at 2000 nM.

`CCC(CO)(CO)CNC(=O)c1cccc(-n2nc3nc(N)nc(O)c3n2)c1` registered an IC50 of 950 nM.

For the molecule `Nc1nc(O)c2nn(-c3cccc(C(=O)NCc4ccc(-c5ccccc5)cc4)c3)nc2n1`, the IC50 worked out at 25000 nM.

In turn, `Nc1nc(O)c2nn(-c3cccc(C(=O)NC[C@H]4CCCC[C@H]4O)c3)nc2n1` came in with an IC50 of 410 nM.

In the case of `Nc1nc(O)c2nn(-c3cccc(C(=O)NCc4ccc5c(c4)OCO5)c3)nc2n1`, the IC50 worked out at 310 nM.

With `Nc1nc(O)c2cc(N(C=O)Cc3ccc(Cl)c(Cl)c3)ccc2n1`, the IC50 is 600 nM.

Take `CC(C)(CO)CNC(=O)c1cccc(-n2nc3nc(N)nc(O)c3n2)c1`: the IC50 was determined as 730 nM.

`Nc1nc(O)c2nn(-c3cccc(C(=O)NCc4cc(C(F)(F)F)cc(C(F)(F)F)c4)c3)nc2n1` yielded an IC50 of 1000 nM.

In turn, `Cc1nc(N)nc(O)c1N(Cc1ccc(Cl)c(Cl)c1)N=O` gave an IC50 of 1300 nM.

Turning to `NC1=NC(=O)C2N=C(S)N=C2N1` (configuration not stated), the IC50 was determined as 1000 nM.

As for `Cn1c(N)nc(-c2ccccc2)c(Br)c1=O`, half-maximal inhibition (IC50) required 38000 nM.

`Nc1nc(O)c2nn(-c3cccc(C(=O)NC[C@H]4CCCC[C@@H]4O)c3)nc2n1`: the IC50 was determined as 320 nM. This IC50 is about 120-fold lower than that of the molecule before.

The molecule `Nc1nc(O)c2nn(-c3cccc(C(=O)NCc4ccc(Oc5ccccc5)cc4)c3)nc2n1` gave a concentration for half-maximal inhibition (IC50) of 22000 nM.

As for `Nc1nc(O)c2nn(-c3cccc(C(=O)NCCCO)c3)nc2n1`, the IC50 is 2300 nM.
